Data published in ChEMBL document CHEMBL1932969, “Acyl derivatives of boswellic acids as inhibitors of NF-κB and STATs” (Bioorg Med Chem Lett, 2012).

How the values were obtained:
Type in all cases: functional
[1] = tested on: HT-29; experiment: Anticancer activity against human HT-29 cells assessed as growth inhibition at 50 uM after 48 hrs by SRB assay; details: HT-29, 48 h, read-out: GI
Procedure, shortened: (§1)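 Cells exposed to test compounds at 50 µM for 48 h. Read-out is percent growth inhibition, with SEM given. 5-Fluorouracil and adriamycin serve as reference agents.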

[2] = tested on: SW-620; experiment: Anticancer activity against human SW620 cells assessed as growth inhibition at 50 uM after 48 hrs by SRB assay; details: SW-620, 48 h, read-out: GI; procedure, shortened: as §1
[3] = tested on: COLO 205; experiment: Anticancer activity against human COLO205 cells assessed as growth inhibition at 50 uM after 48 hrs by SRB assay; details: COLO 205, 48 h, read-out: GI; procedure, shortened: as §1
[4] = tested on: DU-145; experiment: Anticancer activity against human DU145 cells assessed as growth inhibition at 50 uM after 48 hrs by SRB assay; details: DU-145, 48 h, read-out: GI; procedure, shortened: as §1
[5] = tested on: PC-3; experiment: Anticancer activity against human PC3 cells assessed as growth inhibition at 50 uM after 48 hrs by SRB assay; details: PC-3, 48 h, read-out: GI; procedure, shortened: as §1
[6] = tested on: HEp-2; experiment: Anticancer activity against human Hep2 cells assessed as growth inhibition at 50 uM after 48 hrs by SRB assay; details: HEp-2, 48 h, read-out: GI; procedure, shortened: as §1

O=c1[nH]cc(F)c(=O)[nH]1 [FLUOROURACIL]
inhibition of growth at 50 µM [1]: 41% | inhibition of growth at 50 µM [2]: 44% | inhibition of growth at 50 µM [3]: 29% | inhibition of growth at 50 µM [4]: 35% | inhibition of growth at 50 µM [5]: 16% | inhibition of growth at 50 µM [6]: 29%

C[C@H]1[C@H](C)CC[C@]2(C)CC[C@]3(C)C(=CC[C@@H]4[C@@]5(C)CC[C@@H](OC=O)[C@](C)(C(=O)O)[C@@H]5CC[C@]43C)[C@H]12
inhibition of growth at 50 µM [1]: 76% | inhibition of growth at 50 µM [2]: 87% | inhibition of growth at 50 µM [3]: 90% | inhibition of growth at 50 µM [4]: 90% | inhibition of growth at 50 µM [5]: 95% | inhibition of growth at 50 µM [6]: 72%

CC(=O)O[C@@H]1CC[C@@]2(C)[C@@H](CC[C@]3(C)[C@@H]2C(=O)C=C2[C@@H]4[C@@H](C)[C@H](C)CC[C@]4(C)CC[C@]23C)[C@@]1(C)C(=O)O [AKBA]
inhibition of growth at 50 µM [1]: 88% | inhibition of growth at 50 µM [2]: 88% | inhibition of growth at 50 µM [3]: 85% | inhibition of growth at 50 µM [4]: 85% | inhibition of growth at 50 µM [5]: 76% | inhibition of growth at 50 µM [6]: 59%

CO[C@@]12[C@H](COC(N)=O)C3=C(C(=O)C(C)=C(N)C3=O)N1C[C@@H]1N[C@@H]12 [MITOMYCIN]
inhibition of growth at 50 µM [1]: 60% | inhibition of growth at 50 µM [2]: 55% | inhibition of growth at 50 µM [3]: 43% | inhibition of growth at 50 µM [4]: 48% | inhibition of growth at 50 µM [5]: 55% | inhibition of growth at 50 µM [6]: 58%

COC(=O)[C@@]1(C)C(=O)CC[C@]2(C)[C@H]3CC=C4[C@@H]5[C@@H](C)[C@H](C)CC[C@]5(C)CC[C@@]4(C)[C@]3(C)CC[C@@H]12
inhibition of growth at 50 µM [1]: 33% | inhibition of growth at 50 µM [2]: 34% | inhibition of growth at 50 µM [3]: 34% | inhibition of growth at 50 µM [4]: 50% | inhibition of growth at 50 µM [5]: 44% | inhibition of growth at 50 µM [6]: 7%

COC(=O)[C@@]1(C)[C@H](O)CC[C@@]2(C)[C@H]1CC[C@]1(C)[C@@H]2C(=O)C=C2[C@@H]3[C@@H](C)[C@H](C)CC[C@]3(C)CC[C@]21C
inhibition of growth at 50 µM [1]: 67% | inhibition of growth at 50 µM [2]: 67% | inhibition of growth at 50 µM [3]: 70% | inhibition of growth at 50 µM [4]: 65% | inhibition of growth at 50 µM [5]: 87% | inhibition of growth at 50 µM [6]: 50%

C[C@H]1[C@H](C)CC[C@]2(C)CC[C@]3(C)C(=CC(=O)[C@@H]4[C@@]5(C)CC[C@@H](OC(=O)CCC(=O)O)[C@](C)(C(=O)O)[C@@H]5CC[C@]43C)[C@H]12
inhibition of growth at 50 µM [1]: 5% | inhibition of growth at 50 µM [2]: 4% | inhibition of growth at 50 µM [3]: 2% | inhibition of growth at 50 µM [4]: 51% | inhibition of growth at 50 µM [5]: 38% | inhibition of growth at 50 µM [6]: 6%

C[C@H]1[C@H](C)CC[C@]2(C)CC[C@]3(C)C(=CC[C@@H]4[C@@]5(C)CC[C@H](O)[C@](C)(C(=O)O)[C@@H]5CC[C@]43C)[C@H]12
inhibition of growth at 50 µM [1]: 70% | inhibition of growth at 50 µM [2]: 63% | inhibition of growth at 50 µM [3]: 81% | inhibition of growth at 50 µM [4]: 89% | inhibition of growth at 50 µM [5]: 72% | inhibition of growth at 50 µM [6]: 69%

COC(=O)[C@]1(C)[C@@H]2CC[C@]3(C)[C@H](C(=O)C=C4[C@@H]5[C@@H](C)[C@H](C)CC[C@]5(C)CC[C@]43C)[C@@]2(C)CC[C@@H]1O
inhibition of growth at 50 µM [1]: 8% | inhibition of growth at 50 µM [2]: 10% | inhibition of growth at 50 µM [3]: 21% | inhibition of growth at 50 µM [4]: 4% | inhibition of growth at 50 µM [5]: 5% | inhibition of growth at 50 µM [6]: 0%

CCCC(=O)O[C@H]1CC[C@@]2(C)[C@@H](CC[C@]3(C)[C@@H]2C(=O)C=C2[C@@H]4[C@@H](C)[C@H](C)CC[C@]4(C)CC[C@]23C)[C@@]1(C)C(=O)O
inhibition of growth at 50 µM [1]: 62% | inhibition of growth at 50 µM [2]: 79% | inhibition of growth at 50 µM [3]: 91% | inhibition of growth at 50 µM [4]: 92% | inhibition of growth at 50 µM [5]: 94% | inhibition of growth at 50 µM [6]: 66%

COC(=O)[C@]1(C)[C@@H]2CC[C@]3(C)[C@H](CC=C4[C@@H]5[C@@H](C)[C@H](C)CC[C@]5(C)CC[C@]43C)[C@@]2(C)CC[C@@H]1O
inhibition of growth at 50 µM [1]: 5% | inhibition of growth at 50 µM [2]: 9% | inhibition of growth at 50 µM [3]: 22% | inhibition of growth at 50 µM [4]: 3% | inhibition of growth at 50 µM [5]: 7% | inhibition of growth at 50 µM [6]: 0%

C[C@H]1[C@H](C)CC[C@]2(C)CC[C@]3(C)C(=CC(=O)[C@@H]4[C@@]5(C)CC[C@@H](O)[C@](C)(C(=O)O)[C@@H]5CC[C@]43C)[C@H]12 [11-KETO BOSWELLIC ACID]
inhibition of growth at 50 µM [1]: 39% | inhibition of growth at 50 µM [2]: 28% | inhibition of growth at 50 µM [3]: 52% | inhibition of growth at 50 µM [4]: 95% | inhibition of growth at 50 µM [5]: 100% | inhibition of growth at 50 µM [6]: 35%

CCCC(=O)O[C@H]1CC[C@@]2(C)[C@@H](CC[C@]3(C)[C@@H]2CC=C2[C@@H]4[C@@H](C)[C@H](C)CC[C@]4(C)CC[C@]23C)[C@@]1(C)C(=O)O
inhibition of growth at 50 µM [1]: 57% | inhibition of growth at 50 µM [2]: 79% | inhibition of growth at 50 µM [3]: 67% | inhibition of growth at 50 µM [4]: 89% | inhibition of growth at 50 µM [5]: 83% | inhibition of growth at 50 µM [6]: 63%

C[C@H]1[C@H](C)CC[C@]2(C)CC[C@]3(C)C(=CC[C@@H]4[C@@]5(C)CC[C@@H](OC(=O)CCC(=O)O)[C@](C)(C(=O)O)[C@@H]5CC[C@]43C)[C@H]12
inhibition of growth at 50 µM [1]: 72% | inhibition of growth at 50 µM [2]: 67% | inhibition of growth at 50 µM [3]: 88% | inhibition of growth at 50 µM [4]: 93% | inhibition of growth at 50 µM [5]: 90% | inhibition of growth at 50 µM [6]: 55%

COC(=O)[C@@]1(C)[C@H](O)CC[C@@]2(C)[C@H]1CC[C@]1(C)[C@@H]2CC=C2[C@@H]3[C@@H](C)[C@H](C)CC[C@]3(C)CC[C@]21C
inhibition of growth at 50 µM [1]: 35% | inhibition of growth at 50 µM [2]: 46% | inhibition of growth at 50 µM [3]: 43% | inhibition of growth at 50 µM [4]: 85% | inhibition of growth at 50 µM [5]: 54% | inhibition of growth at 50 µM [6]: 26%

C[C@H]1[C@H](C)CC[C@]2(C)CC[C@]3(C)C(=CC[C@@H]4[C@@]5(C)CC[C@H](OC(=O)CCC(=O)O)[C@](C)(C(=O)O)[C@@H]5CC[C@]43C)[C@H]12
inhibition of growth at 50 µM [1]: 13% | inhibition of growth at 50 µM [2]: 5% | inhibition of growth at 50 µM [3]: 19% | inhibition of growth at 50 µM [4]: 48% | inhibition of growth at 50 µM [5]: 35% | inhibition of growth at 50 µM [6]: 11%

CCC(=O)O[C@H]1CC[C@@]2(C)[C@@H](CC[C@]3(C)[C@@H]2C(=O)C=C2[C@@H]4[C@@H](C)[C@H](C)CC[C@]4(C)CC[C@]23C)[C@@]1(C)C(=O)O
inhibition of growth at 50 µM [1]: 64% | inhibition of growth at 50 µM [2]: 72% | inhibition of growth at 50 µM [3]: 83% | inhibition of growth at 50 µM [4]: 89% | inhibition of growth at 50 µM [5]: 96% | inhibition of growth at 50 µM [6]: 63%

COc1cccc2c1C(=O)c1c(O)c3c(c(O)c1C2=O)C[C@@](O)(C(=O)CO)C[C@@H]3O[C@H]1C[C@H](N)[C@H](O)[C@H](C)O1 [DOXORUBICIN]
inhibition of growth at 50 µM [1]: 88% | inhibition of growth at 50 µM [2]: 72% | inhibition of growth at 50 µM [3]: 81% | inhibition of growth at 50 µM [4]: 90% | inhibition of growth at 50 µM [5]: 86% | inhibition of growth at 50 µM [6]: 64%

CC(=O)O[C@H]1CC[C@@]2(C)[C@@H](CC[C@]3(C)[C@@H]2C(=O)C=C2[C@@H]4[C@@H](C)[C@H](C)CC[C@]4(C)CC[C@]23C)[C@@]1(C)C(=O)O
inhibition of growth at 50 µM [1]: 44% | inhibition of growth at 50 µM [2]: 44% | inhibition of growth at 50 µM [3]: 54% | inhibition of growth at 50 µM [4]: 83% | inhibition of growth at 50 µM [5]: 62% | inhibition of growth at 50 µM [6]: 47%
